What all share (type): functional
Experiment [1] relates to Mycobacterium tuberculosis. As to the kind of experiment: Antimycobacterial activity against multidrug resistant Mycobacterium tuberculosis Praha 4 after 14 days by micromethod. The settings on record: Praha 4, 336 h. In a few lines:
(§1)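 Multidrug-resistant M. tuberculosis strains, each inoculated at 10^-3 dilution; 234/2005 is resistant to INH, RIF, rifabutin, streptomycin, ethambutol and ofloxacin. MIC determined by micromethod in Šula's semisynthetic medium at 37 °C after 14 and 21 days. Compounds added from DMSO at 0.5–500 µM.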

Experiment [2] concerns Mycobacterium tuberculosis. As to the kind of experiment: Antimycobacterial activity against multidrug resistant Mycobacterium tuberculosis 9449/2007 after 14 days by micromethod. To be noted: 9449/2007, 336 h. In a few lines:
as §1

Experiment [3] concerns Mycobacterium tuberculosis. The experiment in a line: Antimycobacterial activity against multidrug resistant Mycobacterium tuberculosis 242/2015 after 14 days by micromethod. The settings on record: 242/2015, 336 h. In a few lines: as §1
The test system of experiment [4] is Mycobacterium tuberculosis. As to the kind of experiment: Antimycobacterial activity against extensively drug resistant Mycobacterium tuberculosis Praha 131 after 21 days by micromethod. The settings on record: Praha 131, 504 h. In a few lines: (§2)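 MIC micromethod in Šula's semisynthetic medium at 37 °C, read after 14 and 21 days. Compounds added as DMSO solutions at 500 down to 0.5 µM (twofold-type series: 500, 250, 125, 62.5, 32, 16, 8, 4, 2, 1, 0.5 µM). Isoniazid standard given in sterile water.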

Experiment [5] deals with Mycobacterium tuberculosis. As to the kind of experiment: Antimycobacterial activity against extensively drug resistant Mycobacterium tuberculosis Praha 131 after 14 days by micromethod. To be noted: Praha 131, 336 h. In short, it runs like this:
as §2

The test system of experiment [6] is Mycobacterium tuberculosis. As to the kind of experiment: Antimycobacterial activity against multidrug resistant Mycobacterium tuberculosis 9449/2007 after 21 days by micromethod. To be noted: 9449/2007, 504 h. In short, it runs like this: as §1
Experiment [7] has as its system Mycobacterium tuberculosis. The experiment in a line: Antimycobacterial activity against multidrug resistant Mycobacterium tuberculosis Praha 1 after 21 days by micromethod. The settings on record: Praha 1, 504 h. In a few lines:
as §1

The test system of experiment [8] is Mycobacterium tuberculosis. The experiment in a line: Antimycobacterial activity against multidrug resistant Mycobacterium tuberculosis Praha 1 after 14 days by micromethod. To be noted: Praha 1, 336 h. In a few lines: as §1
Experiment [9] deals with Mycobacterium tuberculosis. The experiment in a line: Antimycobacterial activity against multidrug resistant Mycobacterium tuberculosis 234/2005 after 21 days by micromethod. To be noted: 234/2005, 504 h. In a few lines: as §1
Experiment [10] deals with Mycobacterium tuberculosis. As to the kind of experiment: Antimycobacterial activity against multidrug resistant Mycobacterium tuberculosis 234/2005 after 14 days by micromethod. The settings on record: 234/2005, 336 h. In short, it runs like this:
as §1

Experiment [11] deals with Mycobacterium tuberculosis. The experiment in a line: Antimycobacterial activity against multidrug resistant Mycobacterium tuberculosis Praha 4 after 21 days by micromethod. To be noted: Praha 4, 504 h. In short, it runs like this:
as §1

Experiment [12] deals with Mycobacterium tuberculosis. As to the kind of experiment: Antimycobacterial activity against multidrug resistant Mycobacterium tuberculosis 242/2015 after 21 days by micromethod. To be noted: 242/2015, 504 h. In short, it runs like this:
as §1

Values after ≈ are worked out from the molar mass of the structure shown.

Regarding `O=C(Nc1ccc(C(F)(F)F)cc1)c1ccc(Cl)cc1O`, the MIC in [1] was determined as 1 µM (≈ 0.316 µg/mL); in [2], 2 µM (≈ 0.631 µg/mL); in experiment [3] it was 1 µM (≈ 0.316 µg/mL); in [4], 2 µM (≈ 0.631 µg/mL); in experiment [5] it was 2 µM (≈ 0.631 µg/mL); in experiment [6] it was 1 µM (≈ 0.316 µg/mL). Moreover, the minimum inhibitory concentration (MIC) amounted to 1 µM (≈ 0.316 µg/mL) in [7]; 1 µM (≈ 0.316 µg/mL) in [8]; 2 µM (≈ 0.631 µg/mL) in [9]; 2 µM (≈ 0.631 µg/mL) in experiment [10]; 2 µM (≈ 0.631 µg/mL) in experiment [11]; 1 µM (≈ 0.316 µg/mL) in experiment [12].

Consider `O=C(Nc1ccc(C(F)(F)F)cc1)c1cc(Cl)ccc1O`, for which the minimal inhibitory concentration (MIC) in [1], in experiment [2], in [3], in [4], in experiment [5] and in [6] was 0.5 µM (≈ 0.158 µg/mL) each time. Moreover, the MIC in experiment [7], in experiment [8], in experiment [9], in [10], in [11] and in experiment [12] was 0.5 µM (≈ 0.158 µg/mL) throughout.

Consider `O=C(Nc1ccc(C(F)(F)F)cc1)c1cc(Br)ccc1O`, for which the MIC is 2 µM (≈ 0.72 µg/mL) in experiment [1]; 2 µM (≈ 0.72 µg/mL) in experiment [2]; 1 µM (≈ 0.36 µg/mL) in experiment [3]; 4 µM (≈ 1.44 µg/mL) in experiment [4]; 2 µM (≈ 0.72 µg/mL) in experiment [5]; 1 µM (≈ 0.36 µg/mL) in experiment [6]. Besides, the MIC in experiment [7] stood at 1 µM (≈ 0.36 µg/mL); in experiment [8] it was 1 µM (≈ 0.36 µg/mL); in experiment [9] it was 4 µM (≈ 1.44 µg/mL); in experiment [10], 2 µM (≈ 0.72 µg/mL); in experiment [11] it was 4 µM (≈ 1.44 µg/mL); in [12], 2 µM (≈ 0.72 µg/mL).

As for `O=C(Nc1ccc(C(F)(F)F)cc1)c1ccc(Br)cc1O`, the minimum inhibitory concentration (MIC) in [1], in [2], in experiment [3], in experiment [4], in [5] and in [6] was 1 µM (≈ 0.36 µg/mL) in each case. The MIC in experiment [7] worked out at 1 µM (≈ 0.36 µg/mL); in experiment [8], 1 µM (≈ 0.36 µg/mL); in [9], 2 µM (≈ 0.72 µg/mL); in experiment [10], 1 µM (≈ 0.36 µg/mL); in experiment [11], 2 µM (≈ 0.72 µg/mL); in [12], 1 µM (≈ 0.36 µg/mL).

Turning to `O=C(Nc1ccc(C(F)(F)F)cc1)c1cc(Br)c(Br)cc1O`, the MIC in [1] was 2 µM (≈ 0.878 µg/mL); in experiment [2], 2 µM (≈ 0.878 µg/mL); in [3], 1 µM (≈ 0.439 µg/mL); in [4] it was 2 µM (≈ 0.878 µg/mL); in experiment [5], 2 µM (≈ 0.878 µg/mL); in experiment [6], 1 µM (≈ 0.439 µg/mL). Further, the MIC in experiment [7] worked out at 1 µM (≈ 0.439 µg/mL); in experiment [8] it was 1 µM (≈ 0.439 µg/mL); in [9], 2 µM (≈ 0.878 µg/mL); in experiment [10] it was 2 µM (≈ 0.878 µg/mL); in [11], 2 µM (≈ 0.878 µg/mL); in [12] it was 2 µM (≈ 0.878 µg/mL).

Turning to `O=C(Nc1ccc(C(F)(F)F)cc1)c1cc(Br)c(Cl)cc1O`, the MIC in [1], in [2], in [3], in experiment [4], in experiment [5] and in experiment [6] was 2 µM (≈ 0.789 µg/mL) in each case. Further, the MIC in experiment [7], in experiment [8], in experiment [9], in [10], in [11] and in experiment [12] was 2 µM (≈ 0.789 µg/mL) each time.

Take `O=C(Nc1ccc(C(F)(F)F)cc1)c1cc(Cl)c(Cl)cc1O`: the minimum inhibitory concentration (MIC) was determined as 1 µM (≈ 0.35 µg/mL) in experiment [1]; 2 µM (≈ 0.7 µg/mL) in experiment [2]; 1 µM (≈ 0.35 µg/mL) in experiment [3]; 2 µM (≈ 0.7 µg/mL) in [4]; 1 µM (≈ 0.35 µg/mL) in experiment [5]; 1 µM (≈ 0.35 µg/mL) in experiment [6]. In addition, the MIC in experiment [7] turned out to be 1 µM (≈ 0.35 µg/mL); in [8], 1 µM (≈ 0.35 µg/mL); in experiment [9], 2 µM (≈ 0.7 µg/mL); in experiment [10] it was 1 µM (≈ 0.35 µg/mL); in experiment [11], 2 µM (≈ 0.7 µg/mL); in [12], 1 µM (≈ 0.35 µg/mL).

On to `O=C(Nc1ccc(C(F)(F)F)cc1)c1cc(Cl)c(Br)cc1O`, for which the MIC in experiment [1], in [2], in [3], in experiment [4], in [5] and in [6] was 2 µM (≈ 0.789 µg/mL) throughout. The MIC in [7] was determined as 2 µM (≈ 0.789 µg/mL); in experiment [8], 2 µM (≈ 0.789 µg/mL); in experiment [9], 2 µM (≈ 0.789 µg/mL); in [10], 2 µM (≈ 0.789 µg/mL); in [11], 4 µM (≈ 1.58 µg/mL); in experiment [12], 2 µM (≈ 0.789 µg/mL).

Consider `NNC(=O)c1ccncc1` [ISONIAZID], for which the MIC in experiment [1], in [2], in [3], in experiment [4], in experiment [5] and in [6] was 16 µM (≈ 2.19 µg/mL) in each case. For the same compound, the MIC in experiment [7] came to 16 µM (≈ 2.19 µg/mL); in experiment [8], 16 µM (≈ 2.19 µg/mL); in [9], 32 µM (≈ 4.39 µg/mL); in [10] it was 16 µM (≈ 2.19 µg/mL); in experiment [11], 16 µM (≈ 2.19 µg/mL); in experiment [12], 16 µM (≈ 2.19 µg/mL).

These data come from ChEMBL document CHEMBL3877325, “Novel salicylanilides from 4,5-dihalogenated salicylic acids: Synthesis, antimicrobial activity and cytotoxicity” (Bioorg Med Chem, 2017).
